Measured values taken from ChEMBL document CHEMBL1123670, “Inhibitors of cyclic AMP phosphodiesterase. 2. Structural variations of N-cyclohexyl-N-methyl-4-[(1,2,3,5-tetrahydro- 2-oxoimidazo[2,1-b]quinazolin-7-yl)-oxy]butyramide (RS-82856)” (J Med Chem, 1987).

Experiments:
[1] = In vivo inhibition of cyclic AMP phosphodiesterase from rat heart; conditions: in the assay text read “In vitro” for “In vivo”
Outline: (§1)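 Cyclic AMP phosphodiesterase prepared from human platelets (IC50, nM) or from rat or dog heart tissue (IC25, nM). Each agent tested at five inhibitor concentrations in triplicate. IC50/IC25 read graphically from the dose-response curve.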

[2] = species: Homo sapiens; assay: Inhibition of ADP-induced platelet aggregation at 100 uM concentration; assay type: functional
[3] = biological target: T1, Phosphodiesterase 3 (Homo sapiens, UniProt Q14432+Q13370); assay: In vitro inhibition of cyclic AMP phosphodiesterase from human platelets
[4] = biological target: T2, Phosphodiesterase; PDE3 & PDE4 (Homo sapiens) (UniProt P27815+Q14432+Q08499+Q07343+Q13370+Q08493); assay: In vivo inhibition of cyclic AMP phosphodiesterase from dog heart; outline: as §1
[5] = species: Homo sapiens; assay: Ratio of IC50 of inhibition of platelet aggregation to IC50 of inhibition of platelet PDE (Efficacy index); assay type: functional
Outline: (§2)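 Efficacy index is the IC50 for inhibition of ADP-induced platelet aggregation divided by the IC50 for human platelet PDE inhibition. Both IC50s come from graphical dose-response curves (five concentrations, triplicate).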

[6] = Inhibition of ADP-induced platelet aggregation; assay type: functional
Outline: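 ADP-induced platelet aggregation. Read-out is the rate of change in percentage transmission of the primary aggregation phase after 5 min incubation. Each agent tested at five concentrations in triplicate, with experiments repeated at least twice using platelets from different donors. IC50 (μM) determined graphically.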

[7] = biological target: T2, Phosphodiesterase; PDE3 & PDE4 (Homo sapiens); assay: Inhibition of canine cardiac cAMP phosphodiesterase; assay type: protein assay; conditions: Canis lupus familiaris; target entry is the homologue from another species; outline: as §1
[8] = biological target: T1, Phosphodiesterase 3; assay: Inhibition of human platelet cAMP phosphodiesterase; outline: as §1
[9] = biological target: T1, Phosphodiesterase 3; assay: Inhibition of human platelet cAMP phosphodiesterase at 10e-4 M
[10] = biological target: T1, Phosphodiesterase 3; assay: Inhibition of human platelet cAMP phosphodiesterase, 20% inhibition at E-4M
[11] = species: Homo sapiens; assay: Ratio of IC50 of inhibition of platelet aggregation to IC50 of inhibition of platelet PDE; assay type: functional; outline: as §2
[12] = Canis lupus familiaris; in the assay text read “In vitro” for “In vivo”; target entry is the homologue from another species
[13] = Canis lupus familiaris; target entry is the homologue from another species; in the assay text read “In vitro” for “In vivo”

| Compound | IC50 [2] | IC50 [3] | IC50 [6] | IC25 [1] | Ratio [5] | other results |
| --- | --- | --- | --- | --- | --- | --- |
| CN(C(=O)CCCOc1ccc2c(c1)CN1CCNC1=N2)C1CCCCC1 | Not Active | 27 µM | – | – | – | IC25 [4, 12]: 21 µM |
| CN(C(=O)CCCOc1ccc2c(c1)CN1CC(=O)NC1=N2)C1CCCCC1 [LIXAZINONE] | – | – | 0.11 µM | – | 10.8 | IC25 [7]: 0.0041 µM; IC50 [8]: 0.0102 µM |
| CN(C(=O)CCCOc1ccc2c(c1)CN1C(=N2)NC(=O)[C@@H]1Cc1ccccc1)C1CCCCC1 | Not Active | > 10 µM | – | – | – | IC25 [4, 13]: > 10 µM |
| CNC(=O)CCCOc1ccc2c(c1)CN1CC(=O)NC1=N2 | Not Active | 1.6 µM | – | – | – | IC25 [4, 13]: 1.3 µM |
| CN(C(=O)CCCOc1ccc2c(c1)CN1NC(=O)NC1=N2)C1CCCCC1 | Not Active | 0.5 µM | – | – | – | IC25 [4, 12]: 0.18 µM |
| O=C(O)CCCOc1ccc2c(c1)CN1CC(=O)NC1=N2 | Not Active | 0.28 µM | – | – | – | IC25 [4, 13]: 0.13 µM |
| CN(C(=O)CCCOc1cccc2c1NC1=NC(=O)CN1C2)C1CCCCC1 | Not Active | – | – | – | – | IC25 [4, 12]: 1.6 µM; inhibition [9]: 20%; IC50 [10]: > 100 µM |
| O=C1CN2Cc3cc(OCCCC(=O)N(C4CCCCC4)C4CCCCC4)ccc3N=C2N1 | – | 0.00145 µM | 0.42 µM | 0.016 µM | 300 | – |
| CN(C(=O)CCCOc1ccc2c(c1)CN1C(=N2)NC(=O)[C@H]1Cc1ccccc1)C1CCCCC1 | Not Active | > 10 µM | – | – | – | IC25 [4, 13]: > 10 µM |
| O=C1CN2Cc3cc(OCCCC(=O)N4CCCC4)ccc3N=C2N1 | – | 0.34 µM | 82 µM | 1.7 µM | 241 | – |
| O=C1CN2Cc3cc(OCCCC(=O)N4CCCc5ccccc54)ccc3N=C2N1 | – | 0.01 µM | 1.05 µM | 0.16 µM | 105 | – |
| CN(C(=O)CCC[S+]([O-])c1ccc2c(c1)CN1CC(=O)NC1=N2)C1CCCCC1 (stereo unspecified) | Not Active | 1.7 µM | – | – | – | IC25 [4, 12]: 6.2 µM |
| COc1ccc(C(=O)N2CCN(c3ccc4c(c3)CCC(=O)N4)CC2)cc1OC [VESNARINONE] | – | 6.2 µM | – | – | – | Ratio [11]: 608 |

Second part, led by results:

| IC50 [2] | IC50 [3] | IC50 [6] | Compound | IC25 [1] | Ratio [5] | other results |
| --- | --- | --- | --- | --- | --- | --- |
| Not Active | 5.4 µM | – | CN(C(=O)CCCOc1ccc2nc3n(c(=O)c2c1)CC(=O)N3)C1CCCCC1 | 2.9 µM | – | – |
| Not Active | 76 µM | – | CN1C(=O)CN2Cc3cc(OCCCC(=O)N(C)C4CCCCC4)ccc3N=C21 | – | – | IC25 [4, 12]: 39 µM |
| Not Active | > 10 µM | – | CC(C)[C@H]1C(=O)NC2=Nc3ccc(OCCCC(=O)N(C)C4CCCCC4)cc3CN21 | – | – | IC25 [4, 12]: 6.4 µM |
| Not Active | 3.3 µM | – | CN(C(=O)CCCOc1ccc2c(c1)CN1C(=N2)NC(=O)[C@H]1c1ccccc1)C1CCCCC1 | – | – | IC25 [4, 13]: 3.3 µM |
| Not Active | 9.6 µM | – | COC1=NC2=Nc3ccc(OCCCC(=O)N(C)C4CCCCC4)cc3CN2C1 | – | – | IC25 [4, 13]: 2.7 µM |
| – | 0.026 µM | 0.39 µM | CN(C(=O)CCCOc1ccc2c(c1)CN1CC(=O)NC1=N2)c1ccccc1 | 0.35 µM | 15 | – |
| – | 0.012 µM | 1.9 µM | CN(C(=O)CCCCCOc1ccc2c(c1)CN1CC(=O)NC1=N2)C1CCCCC1 | 0.021 µM | 158 | – |
| – | 0.005 µM | 5.2 µM | O=C(O)CN(C(=O)CCCOc1ccc2c(c1)CN1CC(=O)NC1=N2)C1CCCCC1 | 0.1 µM | 1040 | – |
| – | 0.82 µM | 7 µM | CN(C(=O)COc1ccc2c(c1)CN1CC(=O)NC1=N2)C1CCCCC1 | 4.4 µM | 8.5 | – |
| – | 0.016 µM | 4.6 µM | CN(C(=O)CCCCCCOc1ccc2c(c1)CN1CC(=O)NC1=N2)C1CCCCC1 | 0.045 µM | 287 | – |
| Not Active | 25 µM | – | CN(C(=O)CCCOc1ccc2nc3n(c(=O)c2c1)CCN3)C1CCCCC1 | 3.7 µM | – | – |
| Not Active | 3.8 µM | – | CN(C(=O)CCCOc1ccc2c(c1)CN1C(=N2)NC(=O)[C@@H]1c1ccccc1)C1CCCCC1 | – | – | IC25 [4, 13]: 4.2 µM |
| – | 1.6 µM | 53 µM | O=C1CN2Cc3cc(OCCCC(=O)N4CCOCC4)ccc3N=C2N1 | 7 µM | 33 | – |
| Not Active | 10 µM | – | CC(C)[C@@H]1C(=O)NC2=Nc3ccc(OCCCC(=O)N(C)C4CCCCC4)cc3CN21 | – | – | IC25 [4, 13]: 6 µM |
